Screening results deposited in PubChem by Broad Institute.
A selection: hits, their analogues and other compounds. The true share with any hit is near 3.1%.
ERAP1 HTS inh = human ERAP1 aminopeptidase inhibitors, primary screen, biochemical, single point, plate reader. Endoplasmic reticulum aminopeptidase 1 (Homo sapiens), Q9NZ08. recombinant ERAP1, Leu-AMC fluorescence, 60 min. inhibition, % at 10.7 µM. 0.15% of 340,000 active;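 active means mean replicate inhibition of at least 30%, or all replicates individually reaching that 30% level; inactive means mean below 30% and not every replicate reaching it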;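 further: 0% = neutral control wells and 100% = L-leucinethiol positive control wells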
rRNA inh HTS = reduced GFP signal of wild-type E. coli, primary screen, bacterial rRNA inhibitor project, GFP/RFP fluorescence, OD600, single point. GFP signal change (wild-type ribosome), % (test concentration not listed). E. coli WT GFP vs humanized-ribosome RFP mutants, 24 h; active compounds read low; DMSO median 0, no signal -100. AID 720706, 2013. 1.6% of 350,000 active;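 active means significant combined selectivity score with lowered wild-type GFP, culture density cut under 30%, mutant RFP and density less affected; inactive means any of these conditions unmet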
F508del corr = F508del CFTR correction, initial screen, CFBE line, single point | CFBE cells, YFP halide quenching; stimulated with forskolin plus potentiator P3; % fluorescence drop versus neutral controls | activity (quench increase), % at 7.58 µM | 0.36% of 350,000 active | AID 720511, 2013;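 active means mean added fluorescence quench of at least 8% versus neutral control, with both replicates also reaching 8%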;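 further: cells transiently co-express mutant CFTR-F508del with the halide-sensitive YFP; corrector assay measuring rescue of mutant channel to the surface after 24 h compound exposure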
SIRT5 block = SIRT5 desuccinylase inhibitors, primary screen, biochemical, fluorescence imaging, single point, set 5; 1.1% of 330,000 active; Purified SirT5, succinyl-peptide AMC, trypsin-coupled fluorescence; inhibition, % at 15 µM; in the data active means inhibition above about 15%
Target sequence (Q9NXA8 whole entry, looked up): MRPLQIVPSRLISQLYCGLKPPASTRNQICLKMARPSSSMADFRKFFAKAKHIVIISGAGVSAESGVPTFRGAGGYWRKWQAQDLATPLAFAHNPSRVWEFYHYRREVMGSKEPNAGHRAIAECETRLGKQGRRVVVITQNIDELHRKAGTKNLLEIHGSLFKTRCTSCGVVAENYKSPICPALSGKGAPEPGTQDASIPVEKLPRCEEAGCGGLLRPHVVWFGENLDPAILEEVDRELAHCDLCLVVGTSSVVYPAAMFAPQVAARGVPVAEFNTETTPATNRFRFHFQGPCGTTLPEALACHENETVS
S100A4 MyoIIA = inhibitors of S100A4-myosin IIA peptide binding, primary screen, biochemical, fluorescence polarization, TAMRA-MyoIIA peptide. inhibition, % at 10.7 µM. Protein S100-A4 (Homo sapiens), P26447. 0.14% of 360,000 active;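 active means mean inhibition of at least 70% across replicates, with every replicate also reaching that level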
Target sequence (P26447 whole entry, looked up): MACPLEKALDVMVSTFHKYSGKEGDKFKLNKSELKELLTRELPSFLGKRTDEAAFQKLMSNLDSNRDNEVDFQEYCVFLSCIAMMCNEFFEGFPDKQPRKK
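System – human S100A4 monomer protein, biochemical binding assay · Buffer or medium – Calcium-containing HEPES buffer, pH 7.2 · Timing – 5 min between mix addition and reading · Also added – TAMRA-labelled myosin IIA heavy-chain peptide probe, 5 nM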
* marks the source's active call; other numbers are inactive results.

Screening O=C(N/N=C/c1cccc(Oc2ccccc2)c1)c1ccccc1Br returned ERAP1 HTS inh 3, rRNA inh HTS -28*, F508del corr -2, SIRT5 block -3 and S100A4 MyoIIA -3.
Screening CO[C@@H]1CN(C)C(=O)c2cc(NC(=O)C3CCCC3)ccc2OC[C@H](C)N(C(C)=O)C[C@@H]1C returned rRNA inh HTS 0 and F508del corr -1.
Screening COc1ccc(CN(C)C[C@@H]2Oc3ccc(NS(=O)(=O)c4ccc(C)cc4)cc3C(=O)N([C@@H](C)CO)C[C@@H]2C)cc1 returned ERAP1 HTS inh -18, rRNA inh HTS 2, F508del corr -2, SIRT5 block -1 and S100A4 MyoIIA -7.
CNC(=O)c1ccsc1NC(=O)c1ccccc1 was read as ERAP1 HTS inh 7, rRNA inh HTS -22, F508del corr 2, SIRT5 block 2 and S100A4 MyoIIA -2.
For Cc1ccccc1N1CCN(Cc2nc(Cc3ccccc3)no2)CC1 the results were ERAP1 HTS inh 2, rRNA inh HTS -28*, F508del corr 2, SIRT5 block -6 and S100A4 MyoIIA 3.
Screening O=C(N/N=C/c1ccccc1C(=O)O)c1cccc(S(=O)(=O)Nc2cc(Cl)ccc2Cl)c1 returned rRNA inh HTS -19*, F508del corr -1, SIRT5 block 0 and S100A4 MyoIIA -3.
Screening C[C@@H]1CCCCO[C@@H](CN(C)CC2CC2)[C@@H](C)CN([C@H](C)CO)C(=O)c2cc(NC(=O)Nc3ccc(C(F)(F)F)cc3)ccc2O1 returned rRNA inh HTS 6 and F508del corr 2.
`CCC(=O)N1[C@@H](CO)[C@H](c2ccc(-c3ccc(C#N)cc3)cc2)C12CN(C(C)=O)C2` gave ERAP1 HTS inh 1, rRNA inh HTS -2, F508del corr 0, SIRT5 block -2 and S100A4 MyoIIA 4.
S=C(NCCc1ccccc1)Nc1nccs1 was read as ERAP1 HTS inh -2, rRNA inh HTS -22*, F508del corr 9.2* and S100A4 MyoIIA -12.
`CC1CCN(CCCCOc2ccc([N+](=O)[O-])cc2)CC1` gave ERAP1 HTS inh -3, rRNA inh HTS 11, F508del corr 0, SIRT5 block 0 and S100A4 MyoIIA -1.
Screening C=C(C)Cn1c2ccc(NC(=S)NCc3ccccc3F)cc2c(=O)n1C returned ERAP1 HTS inh 0, rRNA inh HTS -23*, F508del corr 0, SIRT5 block -4 and S100A4 MyoIIA 3.
COC(=O)c1c(NC(=O)COC(=O)c2ccccn2)sc(C)c1C was read as ERAP1 HTS inh -1, rRNA inh HTS 1, F508del corr 1, SIRT5 block -2 and S100A4 MyoIIA -2.
`CCOC(=O)c1c(NC(=O)COC(=O)c2ccccn2)sc2c1CCC2` gave ERAP1 HTS inh -1, rRNA inh HTS -18*, F508del corr -2, SIRT5 block 0 and S100A4 MyoIIA -4.
Screening C[C@H]1CN([C@@H](C)CO)C(=O)c2cccc(NS(C)(=O)=O)c2O[C@@H]1CN(C)CC1CCCCC1 returned ERAP1 HTS inh -2, rRNA inh HTS 1, F508del corr -1, SIRT5 block -4 and S100A4 MyoIIA -1.
For CSc1cccc(CN2CCN(Cc3ccc(F)c(F)c3)C(CCO)C2)c1 (stereo unspecified) the results were ERAP1 HTS inh 13, rRNA inh HTS -18, F508del corr -3, SIRT5 block 16* and S100A4 MyoIIA 0.
`COc1ccc(CCNC(=O)CCc2ccc(S(=O)(=O)NCC(C)C)cc2)cc1` gave ERAP1 HTS inh 0, rRNA inh HTS -14, SIRT5 block 1 and S100A4 MyoIIA 0.
For C[C@H]1CN([C@@H](C)CO)S(=O)(=O)c2ccc(C#CC3CC3)cc2O[C@@H]1CN(C)C(=O)c1ccccc1 the results were ERAP1 HTS inh 3, rRNA inh HTS -5, F508del corr -2, SIRT5 block 0 and S100A4 MyoIIA -10.
Screening CC(=O)Nc1cccc(C(=O)NC2CCCc3c2cnn3-c2ccccc2F)c1 (stereo unspecified) returned ERAP1 HTS inh -5, rRNA inh HTS 0, F508del corr 0, SIRT5 block -2 and S100A4 MyoIIA 199*.
Screening C[C@@H]1CN([C@H](C)CO)S(=O)(=O)c2ccc(C#Cc3ccccc3F)cc2O[C@H]1CN(C)C(=O)Cc1cccnc1 returned ERAP1 HTS inh 5, rRNA inh HTS -38, F508del corr 10*, SIRT5 block 5 and S100A4 MyoIIA -9.
Screening C[C@H](O)C#Cc1ccc2c(c1)O[C@@H](CN(C)Cc1ccc(-c3ccccc3)cc1)[C@H](C)CN([C@H](C)CO)S2(=O)=O returned ERAP1 HTS inh -1, rRNA inh HTS -3, F508del corr 2, SIRT5 block 28* and S100A4 MyoIIA 1.
COCc1cc(C)nc(SCc2ccccc2)c1C#N was read as rRNA inh HTS -15, F508del corr 0, SIRT5 block 0 and S100A4 MyoIIA -4.
Screening COc1ccc(/C=C/C(=O)Nc2cccc(F)c2)cc1S(=O)(=O)N1CCOCC1 returned ERAP1 HTS inh -5, rRNA inh HTS -27*, F508del corr -4, SIRT5 block -1 and S100A4 MyoIIA -22.
C[C@@H]1CCCCO[C@@H](CN(C)C(=O)Nc2ccc3c(c2)OCO3)[C@H](C)CN([C@@H](C)CO)C(=O)c2cc(NC(=O)Nc3ccc4c(c3)OCO4)ccc2O1 was read as ERAP1 HTS inh -1, rRNA inh HTS 1, F508del corr -3, SIRT5 block 6 and S100A4 MyoIIA 2.
Screening N#Cc1ccc(C(=O)NC(=S)N2CCN(C=O)CC2)cc1 returned ERAP1 HTS inh -2, rRNA inh HTS 5, F508del corr 3, SIRT5 block 20* and S100A4 MyoIIA -1.
`Cc1ccc(S(=O)(=O)Nc2ccc3c(c2)CC(=O)N([C@H](C)CO)C[C@H](C)[C@@H](CN(C)CC2CCCCC2)O3)cc1` gave ERAP1 HTS inh 0, rRNA inh HTS -19, F508del corr 2, SIRT5 block 19* and S100A4 MyoIIA 3.
`O=c1c(CO)cc(CO)cc(CO)c1O` gave ERAP1 HTS inh -1, rRNA inh HTS -6, F508del corr 1, SIRT5 block 4 and S100A4 MyoIIA 2.
O=C(N/C(=C\c1ccc([N+](=O)[O-])cc1)C(=O)N1CCCCC1)c1ccccc1 was read as ERAP1 HTS inh 8, rRNA inh HTS 18, SIRT5 block 16* and S100A4 MyoIIA 0.
Cc1oc2c(CN3CCOCC3)c(O)ccc2c(=O)c1-c1ccccc1 was read as ERAP1 HTS inh 5, rRNA inh HTS -24*, F508del corr -3, SIRT5 block -1 and S100A4 MyoIIA 2.
